Tests used:
[1] = Inhibition of rat liver CYP3A1/3A2; assay type: ADME, tissue-based
Summary of the method: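 CYP3A1/3A2 in rat liver microsomes, measured as erythromycin N-demethylase activity by spectrophotometric formaldehyde determination. Remaining activity was taken as % of control across inhibitor concentrations. IC50 came from a sigmoidal nonlinear regression, with two or three replicate curves.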

Nitric oxide synthase 1 = Nitric oxide synthase 1 (Rattus norvegicus, UniProt P29476); assay: Inhibition of rat brain nNOS
Nitric oxide synthase 1, sequence (P29476 whole entry): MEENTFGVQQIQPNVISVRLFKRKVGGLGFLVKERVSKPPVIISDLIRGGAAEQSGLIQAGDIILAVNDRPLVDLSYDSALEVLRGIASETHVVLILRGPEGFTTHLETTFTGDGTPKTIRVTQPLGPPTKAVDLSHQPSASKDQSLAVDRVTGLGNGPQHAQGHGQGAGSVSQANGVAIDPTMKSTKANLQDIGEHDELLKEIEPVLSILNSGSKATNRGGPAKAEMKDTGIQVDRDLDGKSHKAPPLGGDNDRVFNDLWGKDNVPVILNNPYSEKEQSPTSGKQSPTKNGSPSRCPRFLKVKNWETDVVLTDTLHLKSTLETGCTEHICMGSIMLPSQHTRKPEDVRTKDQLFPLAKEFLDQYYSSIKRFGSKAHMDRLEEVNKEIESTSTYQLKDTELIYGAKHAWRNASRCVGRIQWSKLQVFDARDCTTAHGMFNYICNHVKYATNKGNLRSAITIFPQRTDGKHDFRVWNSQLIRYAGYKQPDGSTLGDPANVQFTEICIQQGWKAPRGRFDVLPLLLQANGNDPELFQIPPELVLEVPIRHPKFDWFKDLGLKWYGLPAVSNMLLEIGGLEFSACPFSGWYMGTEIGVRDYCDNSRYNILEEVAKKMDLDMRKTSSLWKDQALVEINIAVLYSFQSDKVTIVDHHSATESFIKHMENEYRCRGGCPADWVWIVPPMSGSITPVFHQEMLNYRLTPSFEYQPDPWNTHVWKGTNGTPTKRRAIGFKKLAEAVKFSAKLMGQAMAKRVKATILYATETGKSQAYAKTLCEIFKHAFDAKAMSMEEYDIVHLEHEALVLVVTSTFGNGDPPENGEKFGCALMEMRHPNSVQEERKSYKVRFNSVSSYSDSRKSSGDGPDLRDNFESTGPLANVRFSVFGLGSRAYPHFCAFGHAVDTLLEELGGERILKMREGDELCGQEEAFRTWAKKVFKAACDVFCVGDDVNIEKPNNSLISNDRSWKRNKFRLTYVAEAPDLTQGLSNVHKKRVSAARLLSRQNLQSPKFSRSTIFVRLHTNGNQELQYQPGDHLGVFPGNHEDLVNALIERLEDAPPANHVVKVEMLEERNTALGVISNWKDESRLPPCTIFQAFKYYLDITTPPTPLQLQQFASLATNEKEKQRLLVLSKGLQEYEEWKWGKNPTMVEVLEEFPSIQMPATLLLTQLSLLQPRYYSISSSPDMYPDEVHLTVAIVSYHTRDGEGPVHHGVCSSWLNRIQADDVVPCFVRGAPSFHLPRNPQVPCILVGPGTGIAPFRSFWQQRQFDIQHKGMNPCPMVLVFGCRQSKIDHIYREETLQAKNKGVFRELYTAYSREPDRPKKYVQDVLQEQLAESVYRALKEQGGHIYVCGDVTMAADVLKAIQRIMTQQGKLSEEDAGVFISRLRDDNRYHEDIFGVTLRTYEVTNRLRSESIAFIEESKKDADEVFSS
Summary of the method: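 nNOS in rat brain cytosolic fraction, read as conversion of 14C-L-arginine to 14C-L-citrulline. Activity at several inhibitor concentrations was expressed as % of the uninhibited control. IC50 came from a nonlinear sigmoidal dose–response fit, with two or three replicate curves per compound.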

[2] = target: Soluble guanylate cyclase (Rattus norvegicus); assay: Inhibition of rat lung sGC
Cytochrome P450 2E1 = Cytochrome P450 2E1 (Rattus norvegicus, UniProt P05182); assay: Inhibition of rat liver CYP2E1; assay type: ADME, tissue-based
Cytochrome P450 2E1, sequence (P05182 whole entry): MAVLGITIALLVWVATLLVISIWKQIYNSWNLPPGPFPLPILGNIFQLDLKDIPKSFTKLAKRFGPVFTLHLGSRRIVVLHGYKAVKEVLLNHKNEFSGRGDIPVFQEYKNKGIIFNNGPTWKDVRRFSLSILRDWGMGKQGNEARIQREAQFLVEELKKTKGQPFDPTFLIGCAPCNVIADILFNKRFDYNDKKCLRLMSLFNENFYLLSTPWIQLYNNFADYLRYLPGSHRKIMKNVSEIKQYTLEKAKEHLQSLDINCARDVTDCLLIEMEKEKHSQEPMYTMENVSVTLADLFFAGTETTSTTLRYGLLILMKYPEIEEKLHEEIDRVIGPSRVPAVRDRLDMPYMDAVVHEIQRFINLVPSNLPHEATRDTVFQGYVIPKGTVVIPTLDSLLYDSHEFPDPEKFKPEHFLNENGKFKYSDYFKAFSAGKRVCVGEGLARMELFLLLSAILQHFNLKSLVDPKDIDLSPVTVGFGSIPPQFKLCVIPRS
Summary of the method: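 Rat liver microsomal CYP2E1 activity was read as p-nitrophenol hydroxylation, by spectrophotometric measurement of 4-nitrocatechol. Activity at several inhibitor concentrations (HCl salts) was expressed as percent of control. IC50 came from a nonlinear sigmoidal dose-response fit of each of two or three replicate curves.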

Heme oxygenase 2 [3] = target: T1, Heme oxygenase 2 (Rattus norvegicus, UniProt P23711); assay: Inhibition of Sprague-Dawley rat brain HO2
T1 sequence (P23711 whole entry): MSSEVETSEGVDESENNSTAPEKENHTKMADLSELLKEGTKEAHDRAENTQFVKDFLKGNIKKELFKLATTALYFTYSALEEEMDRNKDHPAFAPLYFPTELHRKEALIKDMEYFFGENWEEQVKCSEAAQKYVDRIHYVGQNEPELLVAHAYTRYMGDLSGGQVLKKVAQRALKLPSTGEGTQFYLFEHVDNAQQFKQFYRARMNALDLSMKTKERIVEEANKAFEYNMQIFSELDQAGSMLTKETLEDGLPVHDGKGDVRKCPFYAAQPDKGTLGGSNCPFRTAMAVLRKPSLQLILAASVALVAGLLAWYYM
Summary of the method: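 HO-2 source: Sprague-Dawley rat brain microsomes prepared by differential centrifugation. Compound (HCl salt) at 0.1–100 µM final was preincubated 10 min at 37 °C with 50 µM methemalbumin and 1 mg/mL protein in 100 mM phosphate pH 7.4. NADPH (1 mM final) was added and the mix incubated 15 min at 37 °C, then frozen on dry ice. CO was measured by GC, minus no-NADPH blanks. IC50 from sigmoidal fits, 2–3 replicate curves.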

Heme oxygenase 1 = target: T2, Heme oxygenase 1 (Homo sapiens, UniProt P09601); assay: Inhibition of human spleen HO1
T2 sequence (P09601 whole entry): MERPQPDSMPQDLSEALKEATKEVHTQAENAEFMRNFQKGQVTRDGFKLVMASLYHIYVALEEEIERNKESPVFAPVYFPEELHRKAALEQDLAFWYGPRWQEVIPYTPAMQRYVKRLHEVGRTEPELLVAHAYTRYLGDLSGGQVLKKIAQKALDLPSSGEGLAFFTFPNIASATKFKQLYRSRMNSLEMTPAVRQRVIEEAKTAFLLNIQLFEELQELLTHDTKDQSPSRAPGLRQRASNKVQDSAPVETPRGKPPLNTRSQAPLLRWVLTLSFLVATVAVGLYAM
Summary of the method: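 HO-1 in human spleen microsomes. Heme was given as 50 µM methemalbumin in 100 mM phosphate buffer (pH 7.4) with 1 mg/mL protein. Inhibitor (0.1–100 µM final) was preincubated 10 min at 37 °C, then 1 mM NADPH was added for 15 min at 37 °C. Blanks lacking NADPH were subtracted. Reactions were stopped on dry ice and CO was measured by GC. IC50 came from sigmoidal fits of % control, from 2–3 replicate curves.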

Heme oxygenase 2 [4] = target: T1, Heme oxygenase 2; assay: Inhibition of rat liver HO2
Summary of the method: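 HO-2 source: rat liver microsomes. Heme was presented as methemalbumin (50 µM) with 1 mg/mL protein in 100 mM phosphate pH 7.4. Compound (HCl salt) was preincubated 10 min at 37 °C, then NADPH (1 mM final) was added for 15 min at 37 °C. CO was measured by GC, minus no-NADPH blanks. IC50 from sigmoidal fits of replicate curves.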

Structure (SMILES) | IC50 [1] [µM] | IC50 (Nitric oxide synthase 1) [µM] | IC50 [2] [µM] | IC50 (Cytochrome P450 2E1) [µM] | IC50 (Heme oxygenase 2 [3]) [µM] | IC50 (Heme oxygenase 1) [µM] | IC50 (Heme oxygenase 2 [4]) [µM]
Clc1ccc(CCC2(Cn3ccnc3)SCCS2)cc1 | 5.9 | 34 |  |  |  |  | 
Clc1ccc(CCC2(Cn3ccnc3)OCCO2)cc1 |  | 182 | > 1000 | 5 | > 100 |  | 
C[C@@H]1CO[C@@](CCc2ccc(Cl)cc2)(Cn2ccnc2)O1 | 3.2 | 362 |  | 3.6 |  | 1.5 | 532
C[C@H]1CO[C@](CCc2ccc(Cl)cc2)(Cn2ccnc2)O1 | 10 | > 500 |  | 20 | > 100 |  | 
C[C@@H]1CO[C@](CCc2ccc(Cl)cc2)(Cn2ccnc2)O1 | 7 | > 500 |  | 30 | > 100 |  | 
C[C@H]1CO[C@@](CCc2ccc(Cl)cc2)(Cn2ccnc2)O1 | 8 | 773 |  | 6 |  |  | 

Source: ChEMBL document CHEMBL1138063, “Imidazole-dioxolane compounds as isozyme-selective heme oxygenase inhibitors” (J Med Chem, 2006)
